# STAT3 blocker: inhibitors of IL-6 induced STAT3 signaling; U3A cells, IL-6 STAT3-luciferase reporter, luminescence; host cell line lacks STAT1; inhibition, % at 5.5 µM; hit rate 0.89% among 190,000;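 active means inhibition above the mean inhibition across all screened compounds plus 3 SD, cut at about 44% in these data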;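 further: 0% = DMSO only wells and 100% = 100 µM nifuroxazide control wells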
# PPC-1+TRAIL kill: kills PPC-1 cancer cells in the presence of TRAIL; PPC-1 cells + TRAIL, ATPLite viability luminescence; cell killing (% activity), % at 4 µM or 5 µM; hit rate 0.41% among 220,000;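 active means cell killing above 50% in the first pass at 4 µM, then a duplicate retest at 5 µM averaging 50% or more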;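 further: plate controls were cells with TRAIL plus DMSO for no effect and medium-only wells lacking cells for full effect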
# STAT1 blocker: STAT1 signaling inhibition; NIH 3T3 STAT1-luciferase reporter, IFN-gamma, luminescence; inhibition, % at 5.5 µM; hit rate 0.35% among 200,000;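 active means inhibition above a set limit, the mean inhibition across all tested compounds plus 3 SD, cut at about 34% in these data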;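 further: 0% = IFN-gamma with DMSO and 100% = IFN-gamma with 300 µM nifuroxazide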
# STAT3 act: STAT3 signaling activation; U3A cells, IL-6 STAT3-luciferase reporter, luminescence; 100% = signal with IL-6 EC80 alone; activation (% of control), % at 5.6 µM; hit rate 0.91% among 190,000; AID 871;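 active means activation above the screen-wide mean of compound activation plus 3 SD, cut at about 130% in these data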;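 further: 0% = background luminescence of wells with medium and substrate only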
#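 Assay system – human STAT1-deficient U3A cells with stable STAT3-luciferase reporter · Also added – IL-6 (33 ng/mL) · Schedule – compound 1 h, then IL-6 6 h at 37 °C · Technique – reporter luminescence signal · Evaluation – % activation versus median of IL-6-stimulated wells · Benchmarks – IL-6-only wells as 100% reference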
# TRAIL sens C8: caspase-8 TRAIL sensitization. NB7+C8 cells + TRAIL, ATPlite viability luminescence. inhibition (viability loss, TRAIL sensitization), % at 10 µM. hit rate 1% among 360,000;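 active means compounds causing at least 50% loss of cell viability in the single-dose screen, relative to plate controls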
# Starred values were filed as active, the others as inactive; nt = no result shown; ! = a repeat was not active. The list is not random: actives were taken first. Their share in the collection is about 1.8%.
SMILES,STAT3 blocker,PPC-1+TRAIL kill,STAT1 blocker,STAT3 act,TRAIL sens C8
Cc1ccccc1-c1cc2nc(NCc3ccc(N(C)C)cc3)n(C)c(=O)c2s1,nt,nt,nt,nt,30
CCn1c2ccccc2nc2cc3c(cc21)c(Cl)c(=O)c1ccccc13,nt,nt,nt,nt,79*
CC(=O)Nc1ccc2nc(NC(=O)c3cccs3)sc2c1,nt,26,nt,nt,31
N/C(=N\OC(=O)C12CC3CC(CC(C3)C1)C2)c1ccccc1,-9,19,-1,118,60*
CSc1nc(NCCN(C)C)c2sc3nc(-c4ccco4)c4c(c3c2n1)CCC4,nt,nt,nt,nt,83*
Cc1ccc(C(=O)OCC(=O)N2CCC(c3ccccc3)=N2)cc1,nt,nt,nt,nt,-9
Cc1ccc(C)c(N(C(=O)c2snc(C(N)=O)c2N)C(C(=O)NCC2CCCO2)c2ccc(C)o2)c1 (stereo not given),nt,nt,nt,nt,-7
COc1ccc(N2CCN(c3ncnc4c3[nH]c3ccccc34)CC2)cc1,77*,25,41*,35,38
O=C(O)c1cccc(NC(=O)c2ccc3c(c2)C(=O)N(CC2CCCO2)C3=O)c1 (stereo not given),30,4,37*,75,16
CCOc1ccc(C2c3[nH]c4ccccc4c3CCN2CCCn2cccn2)cc1 (stereo not given),-32,1,2,134*,-7
CCCn1c2c(c(O)c(C(=O)Nc3ccccc3)c1=O)CCCC2,-28,14,-2,133*,-11
O=C1NC[C@@H](CCCCN2CCN(Cc3ccccc3)C(=O)C2=O)N(CCC2CCCCC2)C1=O,nt,nt,nt,nt,-6
O=C(OCc1nc2ccccc2s1)c1cccs1,-57,34,-40,151*,24
CSc1ccccc1OCc1cc(C(=O)N2CCc3c(Cl)cccc3C2)no1,nt,nt,nt,nt,-11
O=C(CN1C(=O)NC2(CCCC2)C1=O)Nc1cccc(Cl)c1Cl,nt,nt,nt,nt,3
O=C(Nc1ccccc1F)c1ccc2sc([C@@H]3O[C@H](CO)[C@H](O)[C@H](O)[C@H]3O)nc2c1,nt,nt,nt,nt,4
c1ccc(-c2cnc(-c3ccccn3)nn2)cc1,nt,nt,nt,nt,58*
COC(=O)C(C)Sc1nc2c([nH]c3ccccc32)c(=O)n1C (stereo not given),-32,22,7,133*,-6
O=C(Nc1ccc2ccccc2c1)c1ccccc1O,nt,nt,nt,nt,72*
O=C(NC1CCN(Cc2ccccc2)CC1)c1ccc(CS(=O)c2ccccc2Cl)o1 (stereo not given),nt,nt,nt,nt,1
CC(C)N(C)c1ncnc2c1ncn2[C@H]1CN(CCN2CCOCC2)C[C@@H](CO)O1,nt,nt,nt,nt,-20
O=C(Cn1ncc(N2CCOCC2)c(Cl)c1=O)c1ccc(Cl)cc1,-11,-12,-6,113,6
Cn1c(O)c(C(C#N)=C2N=c3ccccc3=N2)c2ccccc21,-34,21,14,135*,-14
CN=C(c1ccc(C)cc1)n1c(=S)nc(-c2ccc(C)cc2)n(C)c1=S,-15,16,-9,114,10
c1ccc(-c2noc(-c3cccc4ccccc34)n2)cc1,-100,0,-46,192*,9
SMILES,STAT3 blocker,PPC-1+TRAIL kill,STAT1 blocker,STAT3 act,TRAIL sens C8
O=C(Nc1cc(C(F)(F)F)cc(C(F)(F)F)c1)Nc1cnn(-c2ccc([N+](=O)[O-])cc2)c1C(F)(F)F,nt,17,nt,nt,47*
O=C(COC(=O)c1ccccc1)Nc1cccc(S(=O)(=O)N2CCCCC2)c1,nt,nt,nt,nt,9
CNC[C@H](CC1CCCCC1)NC[C@H](Cc1ccccc1)NCCC12CC3CC(CC(C3)C1)C2,nt,nt,nt,nt,96*
Cc1ccc(C2NC(=O)NC3=C2CCc2ccccc23)cc1 (stereo not given),-34,13,13,134*,21
Cc1cc(Br)cn2c(Cc3ccsc3)c(-c3ccc(F)cc3)nc12,nt,nt,nt,nt,-5
CCN1CCN(Cc2ccc(NC(=O)c3cc(NC(=O)c4cncc(-c5ccc(C#N)cc5)c4)cc(OC)c3)cc2C(F)(F)F)CC1,nt,0,nt,nt,94*!
CCc1ccc(NC(=O)Nc2cccs2)cc1,35,1,-37,73,54*
COC(=O)[C@]12CCCCC=C1N(Cc1ccc3c(c1)OCO3)C(=O)[C@H](CC(=O)N1CCCCC1)C2,nt,nt,nt,nt,2
O=C(O)C1CCN(C(=O)CCN2C(=O)S/C(=C\c3ccccc3)C2=O)CC1,nt,nt,nt,nt,-7
Cc1cccc(NC(=O)CNC(=O)CSc2ncccn2)c1C,nt,nt,nt,nt,11
Nc1cnnc(N/N=C\c2ccccc2)c1Cl,nt,nt,nt,nt,49*
Cc1ccc(C(=O)O/N=C(\N)c2ccccn2)c(C)c1,nt,nt,nt,nt,94*
O=CNc1c(Br)cc2c(c1Br)Cc1cc(Br)ccc1-2,nt,nt,nt,nt,3
CCCCCCOC(=O)c1ccc(N)cc1,nt,-7,nt,nt,-8
CCN(c1ccccc1)S(=O)(=O)c1ccc(N2CCN(c3ccccc3O)CC2)nc1,nt,nt,nt,nt,9
O=C(/C=C/c1cccs1)N1CCc2ccccc21,30,58*,-38,77,56*
CC(C)(C)OC(=O)CNC(=O)c1[nH]cnc1C(=O)Nc1ccc(CNC(=O)OC(C)(C)C)cc1,nt,21,nt,nt,40
O=C(C[C@@H]1C/C=C\C[C@H](Cc2ccc(F)cc2)C(=O)OC[C@@H]2CCCN2C1=O)N[C@H](CO)Cc1ccccc1,nt,nt,nt,nt,-2
COc1ccccc1Nc1ncnc2c1c(C)c(C)n2CCO,nt,nt,nt,nt,0
Fc1ccccc1N1CCN(c2ncnc3nc[nH]c23)CC1,nt,-24,nt,nt,8
C=C(C)CN1C(=O)C(C)SC1=NN=C1SCC(=O)N1C (stereo not given),nt,nt,nt,nt,15
CCOC(=O)c1c(NC(=O)COc2ccccc2C#N)sc2c1CC(C)(C)NC2(C)C,nt,nt,nt,nt,9
CCc1ccc([C@H]2[C@@H]3C(=O)C[C@@H]4C(=O)N(c5ccccc5)C(=O)[C@@H]4[C@@H]3CN2S(=O)(=O)c2ccc(C)cc2)cc1,nt,nt,nt,nt,86*
O=C(O)c1cccc(-c2noc(-c3cccc(Cl)c3)n2)c1,nt,nt,nt,nt,62*
COc1cccc(C2c3[nH]c4ccccc4c3CCN2Cc2cccn2-c2ncccn2)c1 (stereo not given),-31,20,-1,133*,2
SMILES,STAT3 blocker,PPC-1+TRAIL kill,STAT1 blocker,STAT3 act,TRAIL sens C8
Oc1cc(-c2ccc(N3CCCCC3)nc2)cc2cccnc12,nt,nt,nt,nt,74*
Cc1cc(C)cc(NC(=O)/C(C#N)=C/c2cn(CC(=O)NCc3ccco3)c3ccccc23)c1,-7,50*,5,102,66*
CC(=O)c1cccc(S(=O)(=O)N2CCn3cccc3C2C)c1 (stereo not given),nt,nt,nt,nt,0
O=c1/c(=C/c2ccccn2)sc2nc3ccccc3n12,-13,22,-92,116,54*
COc1ccc(C(=O)Nn2c(SCC(=O)NCc3ccccc3)nc3ccccc3c2=O)cc1,42,22,6,67,20
O=C(Nc1ccccn1)C1CCN(S(=O)(=O)c2ccc(Cl)cc2)CC1,nt,nt,nt,nt,6
N#Cc1ccc(CC(=O)c2ccccc2)[nH]c1=O,nt,nt,nt,nt,-2
COc1ccccc1C(=O)Nc1ccc2c(c1)OCO2,-19,-11,-35,124,6
CC(C)(C)OC(=O)NCCCC[C@H](NC(=O)c1nc[nH]c1C(=O)NC(c1ccccc1)c1ccccc1)C(=O)OC(C)(C)C,nt,5,9,nt,53*
COc1ccccc1N=Cc1c(C)[nH]n(-c2ccc(C)cc2C)c1=O,-2,19,-12,103,-1
CCN1CCN(CC(=O)c2c[nH]c3ccccc23)CC1,-31,4,-2,133*,-6
CCOc1ccc(NC(=O)c2ccccn2)cc1,98*,87*,59*,16,91*
O=C(O)c1cccc(N2C(=O)/C(=C/c3ccc([N+](=O)[O-])cc3)C=C2c2ccccc2)c1,66*,8,39*,46,-4
O=C1C(=Cc2ccc(Cl)cc2)CCc2ccccc21,nt,nt,nt,nt,81*
COc1ccc(-n2c(SCC(=O)Nc3ccccc3C)nc(O)c(Cc3ccccc3)c2=O)cc1,nt,nt,nt,nt,-11
CCN(CC)CCn1c(NC(=O)c2ccc(Cl)cc2)nc2ccccc21,-42,-22,-16,136*,32
